Measurements pooled from the literature.
Compare with care: the assays were run in different laboratories.
Matrix: plasma
Route: intravenous

The Vd of `Cc1nc(Nc2ncc(C(=O)Nc3c(C)cccc3Cl)s2)cc(N2CC[C@H](O)C2)n1` is reported as 0.9 L/kg (male Sprague-Dawley rat; 1 mg/kg).
For `Cc1cc(S(=O)(=O)N[C@H]2CC[C@H](CN3CCN(c4ccc(C5CCC(=O)NC5=O)c(Cl)c4)CC3)CC2)ccc1Nc1ncc(C(F)(F)F)c(N2CCC[C@](C)(O)C2)n1` (stereo partly shown), the Vd was 3 L/kg (rat; 2 mg/kg).
The Vd of `Cn1c(=O)c2[nH]cnc2n(C)c1=O` is reported as 1.52 L/kg (male Sprague-Dawley rat; 22.5 mg/kg).
With `C[C@H]1CN(CC2CCN(c3ccc(C4CCC(=O)NC4=O)cc3F)CC2)CC[C@H]1NS(=O)(=O)c1ccc(Nc2ncc(C(F)(F)F)c(N3CCC[C@](C)(O)C3)n2)c(F)c1` (stereo partly shown) the Vd was 7 L/kg (rat; 2 mg/kg).
The Vd of `[2H]c1cc(C)c(NC(=O)c2cnc(Nc3cc(N4CCC(O)CC4)nc(C)n3)s2)c(Cl)c1` is reported as 4.8 L/kg (male Sprague-Dawley rat; 1 mg/kg).
The Vd of `COc1ccc(-c2coc3cc(O)cc(O)c3c2=O)cc1` is reported as 0.81 L/kg (rat; 2 mg/kg).
For `Cc1nc(Nc2ncc(C(=O)Nc3c(C)cccc3Cl)s2)cc(N2CCN(CCO)CC2)n1`, the Vd was 2.8 L/kg (male Sprague-Dawley rat; 1 mg/kg).
The Vd of `COc1ccc(N(Cc2csc(-c3ccccc3)n2)C(=O)CCCCCC(=O)NO)cc1` is reported as 441 L/kg (female Sprague-Dawley rat; 5 mg/kg).
With `CCONC(=O)N1CCC[C@H](C(=O)NCc2nc(-c3ccc(C#N)cc3)cs2)C1` the Vd was 0.45 L/kg (male Sprague-Dawley rat; 1 mg/kg).
With `C[C@]1(O)CCCN(c2nc(Nc3ccc(S(=O)(=O)N[C@H]4CC[C@H](CN5CCN(c6ccc(C7CCC(=O)NC7=O)cc6F)CC5)CC4)cc3F)ncc2C(F)(F)F)C1` (stereo partly shown) the Vd was 4 L/kg (rat; 2 mg/kg).
The Vd of `COCC(=O)N1CCC[C@H](C(=O)NCc2nc(-c3ccc(C#N)cc3)cs2)C1` is reported as 0.18 L/kg (male Sprague-Dawley rat; 1 mg/kg).
`Cc1nc(Nc2ncc(C(=O)Nc3c(C)cccc3Cl)s2)cc(N2CC[C@@H](N)C2)n1` gave a Vd of 32.8 L/kg (male Sprague-Dawley rat; 1 mg/kg).
With `COCC(=O)N1CCC[C@H](C(=O)NCc2nc(-c3ccccc3)cs2)C1` the Vd was 0.18 L/kg (male Sprague-Dawley rat; 1 mg/kg).
For `C[C@]1(O)CCCN(c2nc(Nc3ccc(S(=O)(=O)N[C@H]4CC[C@H](CN5CCN(c6ccc(C7CCC(=O)NC7=O)c(F)c6)CC5)CC4)cc3F)ncc2C(F)(F)F)C1` (stereo partly shown), the Vd was 3 L/kg (rat; 2 mg/kg).
For `CCOCC(=O)N1CCC[C@H](C(=O)NCc2nc(-c3ccc(C)nc3)cs2)C1`, the Vd was 0.3 L/kg (male Sprague-Dawley rat; 1 mg/kg).
`CC(=O)c1c(C)c2cnc(Nc3ccc(N4CCNCC4)cn3)nc2n(C2CCCC2)c1=O` has a Vd of 3.3 L/kg (male Sprague-Dawley rat; 5 mg/kg).
